The source made the active and inactive calls. The calls are words filed in the database; no cut-off is given here.
Experiments:
[1] = molecular target: Tubulin (Bos taurus, UniProt Q6B856+Q862L2+Q862F3); assay: Inhibition of bovine brain tubulin polymerization preincubated for 15 mins followed by GTP addition and measured after 20 mins by turbidimetric analysis
How it was run: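 Mixtures (0.25 mL final) held 10 μM (1 mg/mL) bovine brain tubulin, 0.8 M monosodium glutamate pH 6.6, 4% DMSO and compound. Preincubated 15 min at 30 °C without GTP, chilled to 0 °C, then GTP added to 0.1 mM final. Warmed to 30 °C, turbidity followed at 350 nm for 20 min. IC50 = concentration halving polymerization extent at 20 min.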

[2] = tested on: MCF7; assay: Cytotoxicity against human MCF7 cells assessed as inhibition of cell growth incubated for 96 hrs by SRB assay; conditions: MCF7, 96 h
[3] = tested on: MDA-MB-231; assay: Cytotoxicity against human MDA-MB-231 cells assessed as inhibition of cell growth incubated for 48 hrs by SRB assay; type: functional, cell-based; conditions: MDA-MB-231, 48 h
How it was run: (§1)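 Seeded at 12,000 cells/well in triplicate and grown 24 h at 37 °C, 5% CO2 in high-glucose DMEM with 10% FBS and 30 μg/mL gentamicin. Serial dilutions in medium from 10 mg/mL DMSO stocks, 48 h exposure. Fixed with TCA (6% final), SRB-stained, dye solubilized in 10 mM Tris, A530.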

[4] = tested on: PANC-1; assay: Cytotoxicity against human PANC-1 cells assessed as inhibition of cell growth incubated for 48 hrs by SRB assay; type: functional, cell-based; conditions: PANC-1, 48 h; how it was run: as §1
[5] = tested on: PANC-1; assay: Inhibition of cell migration in human PANC-1 cells at 0.5 to 1 uM incubated for 48 hrs by scratch wound healing assay; type: functional, cell-based; conditions: dose 0.5-1 µM
How it was run: (§2)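 About 1 × 10^5 cells seeded per well of a 6-well plate in DMEM with 10% heat-inactivated FBS and 30 μg/mL gentamicin at 37 °C, 5% CO2. Grown to 70–80% confluency, scratched with a 10 μL pipette tip, medium replaced. Two wells per condition at 0.5 or 1 μM, DMSO ≤0.2% final, with two control wells. Gap imaged by automated microscopy (4X) over 48 h.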

[6] = tested on: PANC-1; assay: Inhibition of cell migration in human PANC-1 cells at 0.5 uM incubated for 1 to 40 hrs by scratch wound healing assay; type: functional, cell-based; conditions: time 1-40 hrs; how it was run: as §2
[7] = tested on: PANC-1; assay: Inhibition of cell migration in human PANC-1 cells at 1 uM incubated at 40 hrs by scratch wound healing assay; type: functional, cell-based; how it was run: as §2
[8] = tested on: MCF7; assay: Cytotoxicity against human MCF7 cells assessed as inhibition of cell growth incubated for 48 hrs by SRB assay; type: functional, cell-based; conditions: MCF7, 48 h

Row | SMILES | IC50 [1] | IC50 [2] | IC50 [3] | IC50 [4] | inhibition [5] | inhibition [6] | inhibition [7] | IC50 [8]
1 | COc1cc(C2(c3c(-c4ccc(C)cc4)[nH]c4cc(Cl)ccc34)COC2)cc(OC)c1OC | > 20 µM | 2700 nM | – | – | – | – | – | –
2 | COc1cc(C2(c3c(-c4ccccc4)[nH]c4c(OC)cccc34)COC2)cc(OC)c1OC | > 20 µM | 780 nM | 3000 nM | 440 nM | Active | Active | Active | –
3 | COc1cc(C2(c3c(-c4ccccc4)[nH]c4ccc(Br)cc34)COC2)cc(OC)c1OC | > 20 µM | 2200 nM | – | – | – | – | – | –
4 | COc1cc(C2(c3c(-c4ccccc4)[nH]c4ccccc34)COC2)cc(OC)c1OC | > 20 µM | > 5000 nM | – | – | – | – | – | –
5 | COc1ccc2[nH]c(-c3ccc(C)cc3)c(C3(c4cc(OC)c(OC)c(OC)c4)COC3)c2c1 | > 20 µM | > 5000 nM | – | – | – | – | – | –
6 | COc1ccc(-c2[nH]c3cc(Cl)ccc3c2C2(c3cc(OC)c(OC)c(OC)c3)COC2)cc1 | > 20 µM | – | – | – | – | – | – | 3700 nM
7 | COc1cc(C2(c3c(-c4ccc(C)cc4)[nH]c4ccccc34)COC2)cc(OC)c1OC | > 20 µM | > 5000 nM | – | – | – | – | – | –
8 | COc1ccc(-c2[nH]c3ccccc3c2C2(c3cc(OC)c(OC)c(OC)c3)COC2)cc1 | > 20 µM | > 5000 nM | – | – | – | – | – | –
9 | COc1cc(C2(c3c(-c4ccc(C)cc4)[nH]c4cc(Br)ccc34)COC2)cc(OC)c1OC | > 20 µM | 1700 nM | – | – | – | – | – | –
10 | COc1cc(C2(c3c(-c4ccccc4)[nH]c4cc(Cl)ccc34)COC2)cc(OC)c1OC | > 20 µM | 840 nM | 2200 nM | 1100 nM | – | – | – | –
11 | COc1ccc2[nH]c(-c3ccccc3)c(C3(c4cc(OC)c(OC)c(OC)c4)COC3)c2c1 | > 20 µM | 3200 nM | – | – | – | – | – | –
12 | COc1cc(C2(c3c(-c4ccccc4)[nH]c4cc(Br)ccc34)COC2)cc(OC)c1OC | > 20 µM | 470 nM | 1900 nM | 430 nM | Active | Active | Active | –
13 | COc1cccc(-c2[nH]c3ccccc3c2C2(c3cc(OC)c(OC)c(OC)c3)COC2)c1 | > 20 µM | 4800 nM | – | – | – | – | – | –
14 | COc1ccc2c(C3(c4cc(OC)c(OC)c(OC)c4)COC3)c(-c3ccc(OC)c(O)c3)[nH]c2c1 | > 20 µM | – | – | – | – | – | – | 1600 nM
